# How the values were obtained:
# Parameters in all cases: dose 5 mg/kg, dosed compound name [14C]CS-1036, route oral
# Conditions in all cases: in vivo
# [1] = Drug uptake in albino F344/DuCrlCrlj rat urinary bladder assessed as ng equivalent of CS-1036 at 5 mg/kg, po after 24 hrs by liquid scintillation counting; format: ADME, organism-based
# Plasma [2] = assay: Drug uptake in albino F344/DuCrlCrlj rat plasma assessed as ng equivalent of CS-1036 at 5 mg/kg, po after 72 hrs by liquid scintillation counting; format: ADME, organism-based
# Stomach [3] = assay: Drug uptake in albino F344/DuCrlCrlj rat stomach at 5 mg/kg, po after 4 hrs by liquid scintillation counting; format: ADME, organism-based
# Small intestine [4] = assay: Drug uptake in albino F344/DuCrlCrlj rat small intestine at 5 mg/kg, po after 4 hrs by liquid scintillation counting; format: ADME, organism-based
# Lung [5] = assay: Drug uptake in albino F344/DuCrlCrlj rat lung at 5 mg/kg, po after 8 hrs by liquid scintillation counting; format: ADME, organism-based
# [6] = Drug uptake in albino F344/DuCrlCrlj rat epididymis at 5 mg/kg, po after 8 hrs by liquid scintillation counting; format: ADME, organism-based
# Plasma [7] = assay: Drug uptake in albino F344/DuCrlCrlj rat plasma at 5 mg/kg, po after 24 hrs by liquid scintillation counting; format: ADME, organism-based
# Large intestine = assay: Drug uptake in albino F344/DuCrlCrlj rat large intestine at 5 mg/kg, po after 336 hrs by liquid scintillation counting; format: ADME, organism-based
# [8] = Drug uptake in albino F344/DuCrlCrlj rat fat assessed as ng equivalent of CS-1036 at 5 mg/kg, po after 1 hr by liquid scintillation counting; format: ADME, organism-based, Adipose tissue
# Method in brief: (§1)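 Male F344/DuCrlCrlj rats (bought at 7 weeks, acclimatized 5–6 days; 159–167 g; n = 3 per time point) received a single oral dose of [14C]CS-1036 at 5 mg/kg. White adipose tissue was collected after abdominal aortic bleeding at 1, 4, 8, 24, 72, 168 or 336 h. Samples were counted by LSC with external-standard efficiency correction. Results were converted to ng equivalents per g from specific activity and sample weight.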
# [9] = Drug uptake in albino F344/DuCrlCrlj rat bone marrow assessed as ng equivalent of CS-1036 at 5 mg/kg, po after 1 hr by liquid scintillation counting; format: ADME, organism-based
# Plasma [10] = assay: Drug uptake in albino F344/DuCrlCrlj rat plasma assessed as ng equivalent of CS-1036 at 5 mg/kg, po after 4 hrs by liquid scintillation counting; format: ADME, organism-based
# Cerebellum = assay: Drug uptake in albino F344/DuCrlCrlj rat cerebellum assessed as ng equivalent of CS-1036 at 5 mg/kg, po after 4 hrs by liquid scintillation counting; format: ADME, organism-based
# Harderian gland [11] = assay: Drug uptake in albino F344/DuCrlCrlj rat harderian gland assessed as ng equivalent of CS-1036 at 5 mg/kg, po after 4 hrs by liquid scintillation counting; format: ADME, organism-based
# [12] = Drug uptake in albino F344/DuCrlCrlj rat thyroid gland assessed as ng equivalent of CS-1036 at 5 mg/kg, po after 4 hrs by liquid scintillation counting; format: ADME, organism-based
# Blood = assay: Drug uptake in albino F344/DuCrlCrlj rat blood assessed as ng equivalent of CS-1036 at 5 mg/kg, po after 72 hrs by liquid scintillation counting; format: ADME, organism-based
# Method in brief: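 Male F344/DuCrlCrlj rats (159–167 g; n = 3 per time point) received a single oral dose of [14C]CS-1036 at 5 mg/kg. Blood was taken from the abdominal aorta at 1, 4, 8, 24, 72, 168 and 336 h. Radioactivity was counted by LSC with external-standard efficiency correction. Results were converted to ng equivalent of CS-1036/ml using specific activity and sample volume, and reported as mean + S.D.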
# Spleen [13] = assay: Drug uptake in albino F344/DuCrlCrlj rat spleen assessed as ng equivalent of CS-1036 at 5 mg/kg, po after 72 hrs by liquid scintillation counting; format: ADME, organism-based
# Pancreas = assay: Drug uptake in albino F344/DuCrlCrlj rat pancreas assessed as ng equivalent of CS-1036 at 5 mg/kg, po after 72 hrs by liquid scintillation counting; format: ADME, organism-based
# [14] = Drug uptake in albino F344/DuCrlCrlj rat brown fat assessed as ng equivalent of CS-1036 at 5 mg/kg, po after 72 hrs by liquid scintillation counting; format: ADME, organism-based, Brown adipose tissue
# Zone of skin = assay: Drug uptake in albino F344/DuCrlCrlj rat skin assessed as ng equivalent of CS-1036 at 5 mg/kg, po after 72 hrs by liquid scintillation counting; format: ADME, organism-based
# Spleen [15] = assay: Drug uptake in albino F344/DuCrlCrlj rat spleen at 5 mg/kg, po after 24 hrs by liquid scintillation counting; format: ADME, organism-based
# [16] = Drug uptake in albino F344/DuCrlCrlj rat thyroid gland at 5 mg/kg, po after 72 hrs by liquid scintillation counting; format: ADME, organism-based
# Kidney = assay: Drug uptake in albino F344/DuCrlCrlj rat kidney at 5 mg/kg, po after 72 hrs by liquid scintillation counting; format: ADME, organism-based
# Aorta [17] = assay: Drug uptake in albino F344/DuCrlCrlj rat aorta at 5 mg/kg, po after 72 hrs by liquid scintillation counting; format: ADME, organism-based
# [18] = Drug uptake in albino F344/DuCrlCrlj rat fat assessed as ng equivalent of CS-1036 at 5 mg/kg, po after 4 hrs by liquid scintillation counting; format: ADME, organism-based, Adipose tissue; method in brief: as §1
# [19] = Drug uptake in albino F344/DuCrlCrlj rat skeletal muscle assessed as ng equivalent of CS-1036 at 5 mg/kg, po after 168 hrs by liquid scintillation counting; format: ADME, organism-based, Muscle tissue
# Lung [20] = assay: Drug uptake in albino F344/DuCrlCrlj rat lung assessed as ng equivalent of CS-1036 at 5 mg/kg, po after 8 hrs by liquid scintillation counting; format: ADME, organism-based
# [21] = Drug uptake in albino F344/DuCrlCrlj rat bone marrow assessed as ng equivalent of CS-1036 at 5 mg/kg, po after 168 hrs by liquid scintillation counting; format: ADME, organism-based
# [22] = Drug uptake in albino F344/DuCrlCrlj rat urinary bladder assessed as ng equivalent of CS-1036 at 5 mg/kg, po after 168 hrs by liquid scintillation counting; format: ADME, organism-based
# Stomach [23] = assay: Drug uptake in albino F344/DuCrlCrlj rat stomach assessed as ng equivalent of CS-1036 at 5 mg/kg, po after 8 hrs by liquid scintillation counting; format: ADME, organism-based
# Small intestine [24] = assay: Drug uptake in albino F344/DuCrlCrlj rat small intestine assessed as ng equivalent of CS-1036 at 5 mg/kg, po after 8 hrs by liquid scintillation counting; format: ADME, organism-based
# Plasma [25] = assay: Drug uptake in albino F344/DuCrlCrlj rat plasma at 5 mg/kg, po after 168 hrs by liquid scintillation counting; format: ADME, organism-based
# Harderian gland [26] = assay: Drug uptake in albino F344/DuCrlCrlj rat harderian gland at 5 mg/kg, po after 168 hrs by liquid scintillation counting; format: ADME, organism-based
# [27] = Drug uptake in albino F344/DuCrlCrlj rat fat assessed as ng equivalent of CS-1036 at 5 mg/kg, po after 24 hrs by liquid scintillation counting; format: ADME, organism-based, Adipose tissue; method in brief: as §1
# Aorta [28] = assay: Drug uptake in albino F344/DuCrlCrlj rat aorta assessed as ng equivalent of CS-1036 at 5 mg/kg, po after 24 hrs by liquid scintillation counting; format: ADME, organism-based
smiles,measurement,setting,value
C[C@H]1O[C@@H](O[C@H]2[C@H](O)[C@@H](O)[C@@H](O[14C@H]3[14C@H](O)[14CH2]N[14C@@H]3[14CH2]O)O[C@@H]2CO)[C@H](O)[C@@H](O)[C@@H]1O,Radiolabel recovery,[1],8.6 ngequiv/g
same,Radiolabel recovery,Plasma [2],8 ngequiv/ml
same,Radiolabel recovery,Stomach [3],129 ngequiv/g
same,Radiolabel recovery,Small intestine [4],965 ngequiv/g
same,Radiolabel recovery,Lung [5],64.8 ngequiv/g
same,Radiolabel recovery,[6],40.8 ngequiv/g
same,Radiolabel recovery,Plasma [7],46.3 ngequiv/ml
same,Radiolabel recovery,Large intestine,9.86 ngequiv/g
same,Radiolabel recovery,[8],1.53 ngequiv/g
same,Radiolabel recovery,[9],4.6 ngequiv/g
same,Radiolabel recovery,Plasma [10],26.7 ngequiv/ml
same,Radiolabel recovery,Cerebellum,0.6 ngequiv/g
same,Radiolabel recovery,Harderian gland [11],5.1 ngequiv/g
same,Radiolabel recovery,[12],21.4 ngequiv/g
same,Radiolabel recovery,Blood,6.6 ngequiv/ml
same,Radiolabel recovery,Spleen [13],19.5 ngequiv/g
same,Radiolabel recovery,Pancreas,82 ngequiv/g
same,Radiolabel recovery,[14],136 ngequiv/g
same,Radiolabel recovery,Zone of skin,48.7 ngequiv/g
same,Radiolabel recovery,Spleen [15],82.4 ngequiv/g
same,Radiolabel recovery,[16],99.1 ngequiv/g
same,Radiolabel recovery,Kidney,77.9 ngequiv/g
same,Radiolabel recovery,Aorta [17],35.8 ngequiv/g
same,Radiolabel recovery,[18],1.74 ngequiv/g
same,Radiolabel recovery,[19],4.5 ngequiv/g
same,Radiolabel recovery,Lung [20],72.1 ngequiv/g
same,Radiolabel recovery,[21],23 ngequiv/g
same,Radiolabel recovery,[22],6.6 ngequiv/g
same,Radiolabel recovery,Stomach [23],59 ngequiv/g
same,Radiolabel recovery,Small intestine [24],36 ngequiv/g
same,Radiolabel recovery,Plasma [25],3.57 ngequiv/ml
same,Radiolabel recovery,Harderian gland [26],17.1 ngequiv/g
same,Radiolabel recovery,[27],21 ngequiv/g
same,Radiolabel recovery,Aorta [28],8.4 ngequiv/g

# Source: ChEMBL document CHEMBL3526002, “Tissue distribution and identification of radioactivity components at elimination phase after oral administration of [¹⁴C]CS-1036, an α-amylase inhibitor, to rats” (Drug Metab Dispos, 2013)
